Source: ChEMBL document CHEMBL1153234, “Synthesis and biological evaluation of nitrogen-containing chalcones as possible anti-inflammatory and antioxidant agents” (Bioorg Med Chem Lett, 2010)
Calls of active or inactive are those of the source. The calls are words filed in the database; no cut-off is given here.

How the values were obtained:
[1] = Inhibition of trypsin at 10 uM
In short: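 Trypsin (0.075 mg/mL) was preincubated 20 min with test sample from a 1 mM stock. The reaction was stopped with 5% trichloroacetic acid and centrifuged. Acid-soluble protein was measured by the Lowry method. Salicylic acid (10^-6 M) was the reference. Values are means of n = 2.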

[2] = system: Radical scavenging activity; test: Antioxidant activity assessed as DPPH radical scavenging activity at 10 uM; assay type: functional
In short: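 Test sample from a 1 mM stock in absolute ethanol was mixed with DPPH radical (10^-4 M in absolute ethanol). Absorbance was read at 517 nm after 20 min. Quercetin served as reference. Values are means of n = 2.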

[3] = target: T1, Prostaglandin G/H synthase 2 (Ovis aries) (UniProt P79208); test: Inhibition of ovine COX2 at 1 mM by colorimetric assay
T1 sequence (whole entry): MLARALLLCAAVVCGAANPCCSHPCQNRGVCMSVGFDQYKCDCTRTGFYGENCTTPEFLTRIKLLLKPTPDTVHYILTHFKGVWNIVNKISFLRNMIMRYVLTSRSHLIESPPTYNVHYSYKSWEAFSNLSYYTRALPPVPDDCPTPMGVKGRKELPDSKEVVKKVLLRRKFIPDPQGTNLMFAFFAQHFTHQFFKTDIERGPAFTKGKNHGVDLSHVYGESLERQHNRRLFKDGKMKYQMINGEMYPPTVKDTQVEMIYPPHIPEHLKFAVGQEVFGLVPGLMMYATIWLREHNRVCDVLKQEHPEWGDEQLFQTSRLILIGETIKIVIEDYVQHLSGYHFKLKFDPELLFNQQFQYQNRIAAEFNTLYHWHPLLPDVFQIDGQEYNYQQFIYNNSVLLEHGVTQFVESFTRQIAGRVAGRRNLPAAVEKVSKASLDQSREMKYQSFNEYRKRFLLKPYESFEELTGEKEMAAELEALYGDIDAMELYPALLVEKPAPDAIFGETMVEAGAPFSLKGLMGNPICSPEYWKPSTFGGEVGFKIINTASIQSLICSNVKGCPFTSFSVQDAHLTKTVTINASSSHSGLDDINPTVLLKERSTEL
In short: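 Ovine COX-2 was tested with a colorimetric screening kit. Enzyme, heme and assay buffer were preincubated 5 min at 25 °C with test sample added from a 1 mM solution. Colorimetric substrate and arachidonic acid were then added, followed by a further 5 min at 25 °C. Absorbance was read at 590 nm, and % activity = inhibitor-well/no-inhibitor-well absorbance × 100. Values are means of n = 2.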

[4] = target: T2, Beta-glucuronidase (Homo sapiens) (UniProt P08236); test: Inhibition of beta-glucuronidase at 10 uM
T2 sequence (whole entry): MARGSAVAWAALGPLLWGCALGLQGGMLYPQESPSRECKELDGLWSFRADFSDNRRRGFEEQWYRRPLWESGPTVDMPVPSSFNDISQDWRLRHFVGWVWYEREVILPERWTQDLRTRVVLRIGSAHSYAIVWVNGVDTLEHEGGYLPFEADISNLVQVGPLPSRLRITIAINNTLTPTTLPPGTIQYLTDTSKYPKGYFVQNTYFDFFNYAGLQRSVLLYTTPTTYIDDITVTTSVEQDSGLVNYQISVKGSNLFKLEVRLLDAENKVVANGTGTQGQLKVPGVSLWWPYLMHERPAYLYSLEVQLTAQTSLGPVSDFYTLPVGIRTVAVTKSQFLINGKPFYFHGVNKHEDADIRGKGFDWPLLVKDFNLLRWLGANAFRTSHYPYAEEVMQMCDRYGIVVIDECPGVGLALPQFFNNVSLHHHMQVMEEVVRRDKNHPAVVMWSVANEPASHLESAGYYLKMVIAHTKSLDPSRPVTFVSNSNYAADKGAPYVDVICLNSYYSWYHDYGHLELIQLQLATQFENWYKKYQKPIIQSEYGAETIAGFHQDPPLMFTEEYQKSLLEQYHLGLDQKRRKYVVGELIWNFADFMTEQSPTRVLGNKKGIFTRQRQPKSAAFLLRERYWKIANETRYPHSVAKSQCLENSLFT
In short: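 Test sample from a 1 mM stock in 0.1 M acetate buffer pH 7.4 was preincubated 5 min at 37 °C with 2.5 mM p-nitrophenyl β-D-glucopyranosiduronic acid. β-Glucuronidase was then added and the mixture incubated 30 min. The reaction was stopped with 0.5 N NaOH and read at 410 nm. Salicylic acid (1 mM) was the reference. Values are means of n = 2.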

[5] = target: T3, Prostaglandin G/H synthase 1 (Ovis aries) (UniProt P05979); conditions: at 1 mM
T3 sequence (whole entry): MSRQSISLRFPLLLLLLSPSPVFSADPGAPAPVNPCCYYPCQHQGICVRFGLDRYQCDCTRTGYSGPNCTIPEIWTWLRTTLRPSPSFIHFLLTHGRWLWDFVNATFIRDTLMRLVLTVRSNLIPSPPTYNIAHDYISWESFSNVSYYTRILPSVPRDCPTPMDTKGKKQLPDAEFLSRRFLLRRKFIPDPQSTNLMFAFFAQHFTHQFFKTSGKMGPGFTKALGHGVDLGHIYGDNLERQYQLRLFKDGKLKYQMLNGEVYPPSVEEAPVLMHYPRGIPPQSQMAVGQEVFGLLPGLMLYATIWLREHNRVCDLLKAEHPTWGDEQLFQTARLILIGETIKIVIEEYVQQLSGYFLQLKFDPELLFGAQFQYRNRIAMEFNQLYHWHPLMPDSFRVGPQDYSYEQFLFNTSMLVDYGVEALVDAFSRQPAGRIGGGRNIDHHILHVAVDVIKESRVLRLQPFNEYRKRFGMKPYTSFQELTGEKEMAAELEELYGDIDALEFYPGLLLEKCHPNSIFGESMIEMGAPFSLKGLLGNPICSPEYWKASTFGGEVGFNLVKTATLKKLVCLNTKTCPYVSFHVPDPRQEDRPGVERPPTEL

Structure (SMILES) | inhibition [1] | Activity [2] | inhibition [3] [%] | inhibition [4] | inhibition [5] [%]
COc1cc(OC)c(C(=O)/C=C/c2ccccc2Cl)c(O)c1CN1CCCC1 | 0.8% | 7.89% | 42.5 | 32.4% | –
COc1cc(OC)c(C(=O)/C=C/c2cccc(Cl)c2)c(O)c1CN1CCCC1 | 0.9% | 3.1% | 29.6 | 14.8% | –
COc1cc(OC)c(C(=O)/C=C/c2cccc(Br)c2)c(O)c1CN1CCCCC1 | 2.8% | 33% | 87.5 | 15.4% | 21.7
COc1cc(OC)c(C(=O)/C=C/c2ccccc2Cl)c(O)c1CN1CCOCC1 | inactive | 24.8% | 25.6 | 48.1% | –
COc1cc(OC)c(C(=O)/C=C/c2ccccc2F)c(O)c1CN1CCN(C)CC1 | inactive | 35.3% | 44.9 | inactive | 19.2
COc1cc(O)c(CN2CCCC2)c(O)c1C(=O)/C=C/c1ccccc1F | 1.2% | 32.9% | 21.4 | inactive | –
COc1cc(OC)c(C(=O)/C=C/c2cccc(F)c2)c(O)c1CN1CCCC1 | 1.3% | 11.7% | 21.4 | 19.4% | –
COc1cc(OC)c(C(=O)/C=C/c2ccccc2Cl)c(O)c1CN1CCN(C)CC1 | 0.1% | 10.8% | 68.8 | 35.5% | 11.9
COc1cc(OC)c(C(=O)/C=C/c2cccc(Cl)c2)c(O)c1CN1CCOCC1 | 1.1% | 21.9% | 48.2 | 13.9% | –
O=C(O)c1ccccc1O | 89.2% | – | – | 23.3% | –
COc1cc(OC)c(C(=O)/C=C/c2ccccc2Br)c(O)c1CN1CCOCC1 | 1.6% | 16.7% | 42.3 | 32.8% | –
COc1cc(OC)c(C(=O)/C=C/c2cccc(F)c2)c(O)c1CN1CCN(C)CC1 | inactive | 18.4% | 24.6 | 26.7% | –
COc1cc(OC)c(C(=O)/C=C/c2ccccc2F)c(O)c1CN1CCCCC1 | 1.4% | inactive | 19.9 | 56.6% | –
COc1cc(OC)c(C(=O)/C=C/c2ccccc2Br)c(O)c1CN1CCCC1 | 1.5% | 25% | 20.4 | 34.7% | –
COc1cc(OC)c(C(=O)/C=C/c2cccc(F)c2)c(O)c1CN1CCCCC1 | – | 14.6% | 21.7 | 7.06% | –
COc1cc(OC)c(C(=O)/C=C/c2cccc(F)c2)c(O)c1CN1CCOCC1 | 19.5% | 24% | 38.9 | 10.8% | –
CC(=O)Oc1ccccc1C(=O)O | – | – | 35.1 | – | –
O=c1c(O)c(-c2ccc(O)c(O)c2)oc2cc(O)cc(O)c12 | – | 86.3% | – | – | –
COc1cc(OC)c(C(=O)/C=C/c2cccc(Cl)c2)c(O)c1CN1CCN(C)CC1 | 1.3% | 5.2% | 77.8 | 23.7% | 28.7
COc1cc(OC)c(C(=O)/C=C/c2ccccc2Br)c(O)c1CN1CCN(C)CC1 | 1.2% | 27.8% | 48.9 | 42% | –
COc1cc(OC)c(C(=O)/C=C/c2cccc(Br)c2)c(O)c1CN1CCOCC1 | 1.2% | 10.1% | 22.4 | 29.3% | –
COc1cc(OC)c(C(=O)/C=C/c2cccc(Br)c2)c(O)c1CN1CCCC1 | 1.3% | 35.7% | 19.9 | 59.8% | –
COc1cc(OC)c(C(=O)/C=C/c2ccccc2Br)c(O)c1CN1CCCCC1 | 2.1% | 58.3% | 69.8 | 39.9% | –
COc1cc(OC)c(C(=O)/C=C/c2cccc(Cl)c2)c(O)c1CN1CCCCC1 | 0.5% | 20.9% | 87.9 | 66% | 25.2
COc1cc(OC)c(C(=O)/C=C/c2cccc(Br)c2)c(O)c1CN1CCN(C)CC1 | 1.4% | 37% | 33.3 | 75.4% | –
COc1cc(OC)c(C(=O)/C=C/c2ccccc2Cl)c(O)c1CN1CCCCC1 | 0.7% | 18.4% | 91.5 | 31.2% | 30.4
COc1cc(OC)c(C(=O)/C=C/c2ccccc2F)c(O)c1CN1CCOCC1 | 2% | 19.2% | 27.1 | 21.8% | –
